Screens: PubChem, several laboratories
Only some compounds are listed: those with a hit (about 3.6% of all), similar ones and a draw of the others.
NR3A LBD binder: NR3A (human) ligand-binding domain modulation. Tm shift relative to glycine control, % at 25 µM. 340,000 compounds, 2.5% hits. NR3A LBD differential scanning fluorimetry, Tm shift; 0% = protein alone, 100% = glycine-bound protein;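 active = melting temperature shift of at least 10% of the positive control shift, at one fixed dose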
SENP1 inh: SENP1 (human) catalytic domain inhibition; Q9P0U3; recombinant SENP1 catalytic domain, CyPet-SUMO1-YPet FRET cleavage; inhibition, % at 10 µM; 360,000 compounds, 0.21% hits;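 active = inhibition at least 30% at 10 µM, raw YFP signal under a set limit, fluorescence ratio 0.5 to 1.5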;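 also: 0% = enzyme with DMSO and 100% = no enzyme wells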
Target sequence (Q9P0U3 419-644 limits assumed): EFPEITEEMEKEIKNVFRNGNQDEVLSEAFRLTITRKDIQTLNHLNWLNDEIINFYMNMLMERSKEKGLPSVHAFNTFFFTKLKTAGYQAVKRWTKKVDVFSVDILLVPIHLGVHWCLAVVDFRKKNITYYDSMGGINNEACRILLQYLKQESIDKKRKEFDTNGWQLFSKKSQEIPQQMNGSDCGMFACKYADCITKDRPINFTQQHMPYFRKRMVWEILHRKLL
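Assay system – human recombinant His6-tagged SENP1 catalytic domain enzyme · Input – SENP1 enzyme, 20 pM final · Buffer or medium – Tris pH 8 buffer plus EDTA, NaCl, BME, BSA, NP40, catalase · Schedule – 50 min reaction at room temperature · Technique – FRET read of cyan and yellow fluorescence · Control set – no-enzyme wells low, DMSO-plus-enzyme wells high control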
UCH37 inh: inhibitors of human deubiquitinating enzyme UCH37; 330,000 compounds, 0.33% hits; Q9Y5K5; AID 588478; purified proteasome/UCH37, Ub-AMC cleavage fluorescence; inhibition, % (test concentration not listed);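 active = mean inhibition over replicate wells above about 20%, limit read from the data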;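 also: 0% = compound-free wells with enzyme and 100% = wells lacking proteasome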
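Reagent: Ub-AMC substrate; assay system: Proteasome-associated human UCH37 deubiquitinase; controls: no-proteasome and no-compound wells; read-out: % inhibition of Ub-AMC cleavage fluorescence; timing: 30 min preincubation with enzyme, 25 min cleavage at room temperature; signal: AMC fluorescence from Ub-AMC cleavage, excitation 355 nm, emission 460 nm; buffer or medium: Tris-HCl pH 7.4 plus ovalbumin, ATP-MgCl2, DTT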
ATG4B inhibitor: blocks human ATG4B protease cleavage of LC3 substrate. Q9Y4P1. ATG4B cleavage of LC3-PLA2, NBD-HPC fluorescence, 1 h. inhibition, % at 8.33 µM. 340,000 compounds, 0.51% hits; in the data active = inhibition above about 40%
Target sequence (Q9Y4P1 whole entry, looked up): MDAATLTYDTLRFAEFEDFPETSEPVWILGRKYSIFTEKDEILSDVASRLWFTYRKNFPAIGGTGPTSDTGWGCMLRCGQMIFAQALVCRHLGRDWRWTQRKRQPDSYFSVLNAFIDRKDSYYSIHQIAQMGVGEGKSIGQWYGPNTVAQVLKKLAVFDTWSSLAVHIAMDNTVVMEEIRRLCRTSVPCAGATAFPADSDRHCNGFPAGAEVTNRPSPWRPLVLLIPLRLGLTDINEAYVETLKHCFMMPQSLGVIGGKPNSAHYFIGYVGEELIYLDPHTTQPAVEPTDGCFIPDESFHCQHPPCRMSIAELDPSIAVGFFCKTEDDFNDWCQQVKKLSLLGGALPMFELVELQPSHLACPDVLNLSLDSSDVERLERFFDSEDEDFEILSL
NadD block: NadD (S. aureus) enzyme inhibition; 360,000 compounds, 0.78% hits; purified NadD enzyme, colorimetric absorbance read-out; inhibition, % at 20 µM; AID 602399; in the data active = inhibition above about 26%
Starred values were filed as active, the others as inactive; . = not tested or not shown.

SMILES	NR3A LBD binder	SENP1 inh	UCH37 inh	ATG4B inhibitor	NadD block
Cc1cc(-c2n[nH]c(=S)n2N=Cc2ccc(C)s2)n[nH]1	.	.	1	.	.
N/C(=N\OC(=O)c1ccc(Cl)cc1Cl)c1ccc(Cl)cc1	18*	2	-4	-2	11
O=C(O)c1[nH]c2ccccc2c1C(c1c(F)cccc1Cl)c1c(C(=O)O)[nH]c2ccccc12	3	2	4	8	1
Cc1sc(NC(=O)c2ccccc2)c(C(=O)NC(C)C)c1C	-3	-7	-228	1	6
CC(C)(Cc1ccc(O)cc1)NC(=O)CC(=O)NN=Cc1ccc([N+](=O)[O-])cc1	.	.	7	.	.
COc1cccc(NC(=O)c2ccccc2-c2nc(-c3ccc(Cl)cc3)no2)c1	16*	1	0	7	-4
CN(C)S(=O)(=O)c1cccc(NC(=S)NN=CC2CC=CCC2)c1 (stereo not drawn)	.	.	3	.	.
CCOC(=O)CSc1nc2ccc(C)cc2cc1C#N	1	22	4	6	-5
COc1ccc([N+](=O)[O-])cc1NC(=O)Nc1cccc(Cl)c1	29*	0	5	-9	1
Cn1c(=O)n(C)c2cc(C=NNC(=S)NCc3ccccc3)ccc21	.	.	6	.	.
N#CC1=C(N)NC(SCc2ccccc2)=C(C#N)C12CCCC2	4	-15	21*	2	10
COc1ccc(Br)cc1C(=O)Nc1ccc(NC(=O)c2ccco2)cc1	18*	3	-13	-3	7
N#CC1=C(N)Nc2nc3ccccc3n2C1c1ccc(Cl)cc1 (stereo not drawn)	38*	-40	-6	5	5
CCCCC(=O)OCC(=O)N1N=C(c2c[nH]c3ccccc23)C(O)C1c1ccc(OC)cc1 (stereo not drawn)	30*	-4	-10	-5	-2
N#CC(=NNc1ccc(S(=O)(=O)N2CCOCC2)cc1)C(N)=O	.	.	18	.	.
O=C(Nc1nnc(S(=O)(=O)N2CCCC2)s1)c1cccc([N+](=O)[O-])c1	1	2	6	9	1
CN1CCN(/N=C/c2ccc(-c3ccc([N+](=O)[O-])cc3Cl)o2)CC1	4	79*	.	-8	-13
CSc1ccccc1NC(=O)CSc1nnnn1-c1ccccc1SC	3	1	-1	-4	-5
CC1(c2nnc(-c3cccc(Cl)c3)o2)CC(c2ccccc2F)=NO1 (stereo not drawn)	13*	-1	3	6	-9
CCOC(=O)c1c(C2COc3ccccc3O2)csc1NC(=O)c1ccccc1 (stereo not drawn)	11*	2	-179	-15	-6
Cc1ccc(-c2cc(C(=O)N/N=C/c3ccccc3)n[nH]2)o1	10	0	.	-2	4
CCOC(=O)c1sc(=S)n(-c2ccccc2OC)c1N	16*	1	12	3	-4
CC(C)Oc1c(Br)cc(Br)cc1C=NNC(N)=S	.	.	8	.	.
CN1C(=O)/C(=C2/C=Cc3ccccc3N2CCCS(=O)(=O)O)SC1=S	1	8	24*	6	-4
Nc1[nH]n(-c2ccccc2)c(=O)c1N=Nc1ccc2c(c1)OCO2	11*	5	.	-10	-2
SMILES	NR3A LBD binder	SENP1 inh	UCH37 inh	ATG4B inhibitor	NadD block
O=C(CN1C(=O)NC2(CCc3ccccc32)C1=O)NCc1ccc(F)cc1 (stereo not drawn)	-2	1	1	-2	-4
CCOc1ccc(C(Nc2cccnc2)c2cc(Cl)c3cccnc3c2O)cc1 (stereo not drawn)	-1	1	22*	3	16
Cc1cc(NN=Cc2ccccc2)nc(NCc2ccccc2)n1	.	.	1	.	.
COc1ccc(C(=O)Oc2ccc(C=NNC(=O)c3ccccc3OC)cc2[N+](=O)[O-])cc1	.	.	0	.	.
CCOC(=O)C1=NN(C(=O)c2ccc(OC)cc2)C(O)(c2ccc(Cl)cc2)C1 (stereo not drawn)	-6	20	3	-9	1
CCOC(=O)NN=Cc1ccccc1OC/C=C/c1ccccc1	.	.	3	.	.
COc1ccccc1C=NNC(=O)CC(=O)NCc1ccccc1	.	.	3	.	.
O=S(=O)(c1ccccc1)C(C=NO)/C=C/c1ccccc1 (stereo not drawn)	.	.	1	.	.
O=C(Cc1ccccc1)NN=Cc1ccc2cccc(O)c2n1	.	.	4	.	.
C/C(=N\NC(=O)c1ccn(C)n1)c1ccc(NC(=O)c2cccc(F)c2)cc1	16*	1	.	2	-6
Cc1ccc(C(=O)NC(NC(=S)Nc2ccc(S(N)(=O)=O)cc2)C(Cl)(Cl)Cl)cc1 (stereo not drawn)	19*	2	4	-1	9
COc1ccc2c(c1)CN(C)S(=O)(=O)c1ccccc1-2	13*	1	4	1	-2
COCCn1c(SCC(=O)N2CCCC2)nc2c(c1=O)SCC2	.	0	.	.	-3
COC(=O)c1scc(C)c1NN=C(C)c1ccc(F)cc1	.	.	-13	.	.
CC1=NN(c2ccccc2)C(=O)/C1=C/c1c(O)n(-c2ccc(F)cc2)[nH]c1=O	11*	4	18	12	2
COc1cc(/C=N/Nc2nc3ccccc3[nH]2)ccc1O	15*	1	.	-19	-1
COc1ccc(Oc2cn[nH]c2-c2ccc(O)cc2O)cc1	15*	-3	0	2	-8
COc1ccc(CCNC(=O)COC(=O)c2cccs2)cc1OC	12*	4	4	0	2
COc1cc(C2Nc3cc(Cl)c(S(N)(=O)=O)cc3S(=O)(=O)N2)cc(OC)c1OC (stereo not drawn)	1	1	-2	9	0
CCCCCCc1cc2cc(C(=O)NCc3ccccc3)c(=N)oc2cc1O	-3	-32	-138	-8	31*
O=C(Cc1cccc2ccccc12)Nc1ccc(OC(F)F)c(Cl)c1	23*	2	-1	6	-3
O=C(c1cccc(S(=O)(=O)N2CCN(c3ccc(F)cc3)CC2)c1)N1CCCCCCC1	-2	-4	1	2	-3
Fc1c(F)c(C(F)(F)F)c(F)c(F)c1NN=Cc1cccs1	.	.	5	.	.
COc1cc(NC(=O)c2ccco2)c(OC)cc1NC(=O)Nc1cccc(Cl)c1	22*	0	-3	-2	-5
Cc1ccc(NN=C(C#N)C(=N)N2CCCCCC2)cc1	.	.	3	.	.
SMILES	NR3A LBD binder	SENP1 inh	UCH37 inh	ATG4B inhibitor	NadD block
COc1ccccc1NC(=O)c1ccc(NC(=O)c2ccco2)cc1	-4	2	4	1	0
Cc1ccc(-c2nc(-c3nccc4ccccc34)oc2-c2ccccc2)cc1	11*	-136	.	-3	7
COc1cccc(C=NNC(=O)CNC(=O)c2cccs2)c1O	.	.	-1	.	.
CCOC(=O)c1sc(Nc2nc3cc4c(cc3s2)OCO4)cc1C	29*	-99	-130	4	-1
Cc1nc(SCc2nc3ccc(F)cc3[nH]2)c2oc3ccccc3c2n1	-6	-8	-55	-13	3
CCC(=O)c1ccc(OCc2ccccc2)c(OC)c1	11*	0	-1	7	-5
CN(/N=C/c1ccc(Br)o1)C1=NS(=O)(=O)c2ccccc21	16*	-123	.	-5	-1
Cc1cc2c(nc1C)CCCN2C[C@@H](C)ON=C1[C@H]2CCn3c(=O)n(-c4ccccc4)c(=O)n3[C@H]2[C@H](O)[C@@H]2O[C@H]12	.	.	-117	.	.
